Measured values taken from article PMC6226357 (Breast cancer research and treatment, 2018).
Like-named read-outs stand apart in the source and are kept apart here.

Key:
metastatic breast cancer = details: cited from earlier work
estradiol = details: cited from earlier work
[1] = test system: women with locally advanced or metastatic TNBC or ER+ breast cancer; assay: Phase 1 safety and tolerability: treatment-emergent adverse events and DLT; format: in vivo, human
[2] = Pharmacokinetics after a single dose of seviteronel; format: in vivo, human
Procedure, shortened: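 Women took a single oral dose as 150-mg tablets. Blood was drawn before dosing and at 0.5, 1, 2, 4, 6, 8 and 24 h afterward. Plasma drug was measured by LC-MS/MS, with a lower limit of quantification of 20 ng/mL (0.05 uM). Parameters were derived by noncompartmental analysis.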

[3] = test system: unresectable locally advanced or metastatic breast cancer; assay: Efficacy: clinical benefit rate and tumor response; format: in vivo, human
Procedure, shortened: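 Women with triple-negative or postmenopausal ER+/HER2− unresectable locally advanced or metastatic disease took oral 150-mg tablets once daily in continuous 28-day cycles, in de-escalating cohorts. Imaging used bone scan, CT and/or MRI matching the baseline modality, every 2 months in year one and every 3 months thereafter. Clinical benefit was stable disease, partial or complete response (RECIST 1.1), scored at 16 weeks for TNBC and 24 weeks for ER+.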

[4] = test system: women with locally advanced or metastatic TNBC or ER+ breast cancer; assay: Treatment duration, discontinuations and dose modifications; format: in vivo, human; details: all dose cohorts; Twenty-one percent
Procedure, shortened: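 Dosing was oral, once daily, in continuous 28-day cycles. Drug was stopped for loss of clinical benefit, an adverse event precluding further participation, or withdrawal of consent. Toxicity was graded by NCI CTCAE v4.03. Evaluations were every two weeks in Cycle 1, then monthly through the end-of-treatment visit.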

[5] = test system: CYP17 lyase versus CYP17 17-α hydroxylase; details: cited from earlier work
[6] = test system: AR, wild-type and mutated forms (e.g., F876L and T877A); details: cited from earlier work
[7] = test system: MCF7 (ER+/low AR expression); details: higher potency/efficacy than enzalutamide; cited from earlier work
[8] = test system: H16N2 (AR-/PR-/low ER expression); details: higher potency/efficacy than enzalutamide; cited from earlier work
[9] = test system: tamoxifen-resistant MCF7 cells (TAMR); details: higher potency/efficacy than enzalutamide; cited from earlier work
[10] = test system: MDA-MB-453 cells (ER−/AR+); details: higher potency/efficacy than enzalutamide; cited from earlier work
[11] = test system: tamoxifen-resistant MCF7 xenograft; details: tamoxifen-resistant MCF7 mouse xenograft, compared to enzalutamide; cited from earlier work
[12] = randomized phase 2, metastatic ER+ breast cancer, N = 297
[13] = phase 2 TBCRC011, AR+ (ER−/PR−) metastatic breast cancer, N = 26
[14] = MDV3100-11, AR+ TNBC, N = 118, intent to treat AR > 0%, ref (12)

In the case of `C[C@]12CC[C@H](O)CC1=CC[C@@H]1[C@@H]2CC[C@]2(C)C(c3cccnc3)=CC[C@@H]12` [abiraterone], the “24-month CBR” value (metastatic breast cancer; metastatic AR+ TNBC, N = 30, evaluable AR ≥ 10%) is given as 20%, the “24-month CBR” value (metastatic breast cancer; metastatic ER+/AR+ breast cancer, N = 32, evaluable AR ≥ 1%) is given as 22% and the “Median PFS” value (metastatic breast cancer; [12]) is given as 3.7 months.
In the case of `CC(O)(CS(=O)(=O)c1ccc(F)cc1)C(=O)Nc1ccc(C#N)c(C(F)(F)F)c1` (stereo not shown) [bicalutamide], the “24-week CBR” value (metastatic breast cancer; [13]) is listed as 19%, the “Median progression-free survival (PFS)” value (metastatic breast cancer; [13]) is listed as 12 weeks and the Objective responses (metastatic breast cancer; [13]) is listed as “no objective responses”.
For `N#Cc1ccc(C(c2ccc(C#N)cc2)n2cncn2)cc1` [letrozole], the Decline in estradiol (estradiol; postmenopausal women with ER+ BC, by 3 months of treatment) is listed as “approximately 36%”.
In the case of `CC(C)[C@](O)(c1ccc2cc(OC(F)F)c(OC(F)F)cc2c1)c1c[nH]nn1` [Seviteronel], the Deaths reported ([1]; all considered unrelated to study drug (disease progression n=2, hepatic failure n=1, ischemic stroke n=1)) is reported as 4, the “Fatigue, AE incidence” value ([1]; female, human, in vivo) is reported as 37% and the “Nausea, AE incidence” value ([1]; female, human, in vivo) is reported as 42%. For the same molecule, the “Subjects with SAE Gr 3 or greater” value ([1]; female, human, in vivo) was 12 subjects, the “Tremor, AE incidence” value ([1]; female, human, in vivo) was 42% and the “Vomiting, AE incidence” value ([1]; female, human, in vivo) was 37%. The “Recommended phase 2 dose (RP2D) in women” value ([1]; female, human, in vivo, po) was 450 mg QD, the Hepatic transaminase elevation ([1]; in vivo) was “not associated with hepatic transaminase elevation” and the Hypokalemia ([1]; in vivo) was “not seen”. For the same molecule, the “Serious adverse events (SAE) Gr 3 or greater, number of events” value ([1]; in vivo) was “Fifteen”, the Tolerability ([1]; in vivo, po) was “generally well tolerated” and the half-life ([2]; female, human, plasma, oral, 750 mg, Half-life, single dose, across 450, 600, 750 mg) was 6.4 to 8.4 h. For the same molecule, the “Dose relationship of peak and trough plasma concentrations and AUC” value ([2]; single dose, 450-750 mg, women) was “dose-proportional relationship”, the “Relationship between exposure and body surface area and body mass index” value ([2]; three dose levels combined) was “moderate relationship” and the “Subjects reaching at least CBR16” value ([3]; 450 mg QD cohort (RP2D), 2 TNBC CBR16 and 2 ER+ CBR24) was 4 of 7. The “Subjects reaching CBR24 (24-week clinical benefit rate)” value ([3]; across dose groups, 2 of 19 subjects) was 11%, the “Subjects reaching at least CBR16 (16-week clinical benefit rate)” value ([3]; across dose groups, Five of 19 subjects) was 26.3% and the Objective tumor responses ([3]; all dose cohorts) was “no objective tumor responses”. The “Subjects with a dose reduction due to an AE” value [4] was 4/19, the “Selectivity for CYP17 lyase versus CYP17 17-α hydroxylase inhibition” value [5] was “approximately 10 fold” and the AR inhibition mechanism [6] was “competitive antagonism”. The “Estrogen-stimulated proliferation and cell growth in a soft agar assay” value [7] was “inhibited”, the Cellular proliferation [8] was “inhibited” and the “Growth of tamoxifen-resistant MCF7 cells” value [9] was “inhibited”. The DHT-stimulated growth [10] was “inhibited”, the Survival [11] was “increased survival” and the Tumor growth [11] was “inhibited tumor growth”.
In the case of `C=C1C[C@@H]2[C@H](CC[C@]3(C)C(=O)CC[C@@H]23)[C@@]2(C)C=CC(=O)C=C12` [exemestane], the “Median PFS” value (metastatic breast cancer; [12]) is listed as 3.7 months.
In the case of `CNC(=O)c1ccc(N2C(=S)N(c3ccc(C#N)c(C(F)(F)F)c3)C(=O)C2(C)C)cc1F` [enzalutamide], the Increase in estradiol (estradiol; given in combination with anastrozole) is given as 40%, the Increase in estradiol (estradiol; given in combination with exemestane) is given as 13% and the “16-week CBR” value (metastatic breast cancer; [14]) is given as 25%. The “24-week CBR” value (metastatic breast cancer; [14]) was 20% and the “Median PFS” value (metastatic breast cancer; [14]) was 12.6 weeks.
